In PMC5039020 (Journal of Alzheimer's disease : JAD, 2013):
“Also recorded” adds a separate entry of the source. Where two headings read alike, the source gives them in different places.

Key:
[1] = tested on: extracellular Aβ42; assay: Extracellular Aβ42 ELISA capture assay in N2a-AβPP695 cell supernatants; format: cell-based; details: for effect on extracellular Aβ42 level/production: N2a-AβPP695, compound alone, various concentrations; for effect on Aftin-5 induced extracellular Aβ42 production: N2a-AβPP695, compound together with 100 μM Aftin-5, 18 h
[2] = tested on: extracellular Aβ40; assay: Extracellular Aβ40 ELISA capture assay in N2a-AβPP695 cell supernatants; format: cell-based; details: for effect on extracellular Aβ40 level/production: N2a-AβPP695, compound alone, various concentrations; for effect on extracellular Aβ40 in Aftin-5 treated cells: N2a-AβPP695, compound together with 100 μM Aftin-5, 18 h; for IC50: read-out: IC50 Aβ40, N2a-AβPP695, GSI added 1 h before 100 μM Aftin-5, 18 h
[3] = tested on: extracellular Aβ38; assay: Extracellular Aβ38 ELISA capture assay in N2a-AβPP695 cell supernatants; format: cell-based; details: for effect on extracellular Aβ38 level: N2a-AβPP695, compound alone, various concentrations; for IC50: read-out: IC50 Aβ38, N2a-AβPP695, GSI added 1 h before 100 μM Aftin-5, 18 h
[4] = tested on: mitochondria isolated from N2a-AβPP695 cells; assay: Electron microscopy, ultrastructure of isolated mitochondria; details: 100 μM Aftin-5; 50 μM Calcium; 50 μM Calcium + CsA
[5] = tested on: intracellular Aβ38, Aβ40, and Aβ42; assay: Intracellular amyloids ELISA capture assay in N2a-AβPP695 cells; format: cell-based
Summary of the method: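 2 × 10⁶ N2a-AβPP695 cells per T25 flask in 0.5% FBS medium overnight, then treated for 18 h. Cells washed, scraped into PBS with protease inhibitors, pelleted, lysed in 1% Nonidet P-40, sonicated, and spun at 14,000 rpm for 15 min at 4°C. Lysate supernatant assayed by 6E10-capture sandwich ELISA with biotinylated Aβ38, Aβ40 or Aβ42 antibodies. Values expressed as fold over untreated cells.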

[6] = tested on: N2a-AβPP695 cells; assay: Autophagy assessment, counting of LC3 foci by immunofluorescence; format: cell-based
Summary of the method: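 Cells grown on glass coverslips, fixed in 4% paraformaldehyde, permeabilised with 50 μM digitonin, and stained with a monoclonal anti-LC3 antibody. Images taken with a 40× NA 0.85 objective. LC3 foci counted automatically by image analysis.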

[7] = tested on: SH-SY5Y; assay: Cell viability, MTS assay, SH-SY5Y; format: cell-based; details: read-out: IC50, cell viability (MTS assay), viability assessed 24 h later
[8] = tested on: HT22; assay: Cell viability, MTS assay, HT22; format: cell-based; details: read-out: IC50, cell viability (MTS assay); HT22, viability assessed 24 h later
Summary of the method: (§1)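 Each line was exposed to increasing concentrations of test compound, and viability was read 24 h later by MTS. 20 μL MTS reagent per 100 μL medium, 3 h at 37°C, 5% CO₂. Absorbance read at 490 and 630 nm. IC50 derived from dose-response curves.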

[9] = tested on: N2a; assay: Cell viability, MTS assay, N2a; format: cell-based; details: read-out: IC50, cell viability (MTS assay), viability assessed 24 h later
Summary of the method: as §1

[10] = tested on: N2a-AβPP695; assay: Cell viability, MTS assay, N2a-AβPP695; format: cell-based; details: for IC50: read-out: IC50, cell viability (MTS assay), N2a-AβPP695, viability assessed 24 h later
[11] = tested on: KinomeScan panel of 402/442 kinases; details: 402 kinases; cited from earlier work
[12] = tested on: KinomeScan panel of 402/442 kinases; assay: KinomeScan panel; format: binding; details: 10 μM
[13] = tested on: N2a-AβPP695 cells; assay: Mitochondrial parameters in cultured cells; format: cell-based
[14] = tested on: N2a-AβPP695 cells; assay: Electron microscopy, ultrastructure of mitochondria within cells; format: cell-based
[15] = Animal toxicity; format: in vivo; details: per os doses up to 150 mg/kg daily for 20 days; data not shown
[16] = N2a-AβPP695, dose-response, 18 h

O=C(O)CNC(=O)C(CS)Cc1ccccc1 (centres unmarked) [thiorphan]
effect on extracellular Aβ42 level/production ([1]; 18 h): no effects | effect on extracellular Aβ40 level/production ([2]; 18 h): no effects | effect on extracellular Aβ38 level ([3]; 18 h): no effects

[Ca+2] [calcium]
ultrastructure of isolated mitochondria (swelling, cristae remodeling) [4]: strong swelling

C[C@H](NC(=O)Cc1cc(F)cc(F)c1)C(=O)NC(C(=O)OC(C)(C)C)c1ccccc1 (some centres unmarked) [DAPT]
effect on Aftin-5 induced extracellular Aβ42 production [1]: down-regulated | effect on extracellular Aβ40 in Aftin-5 treated cells [2]: down-regulated | IC50 [2]: 0.062 µM | effect on extracellular Aβ38 / Aftin-5 induced Aβ38 down-regulation ([3]; N2a-AβPP695, compound together with 100 μM Aftin-5, 18 h): down-regulated | IC50 [3]: 0.112 µM | effect on levels of intracellular amyloids ([5]; N2a-AβPP695, 1 μM compound in presence of 100 μM Aftin-5, 18 h): but not that of intracellular amyloids

C[C@H](CS)C(=O)N1CCC[C@H]1C(=O)O [captopril]
effect on extracellular Aβ42 level/production ([1]; 18 h): no effects | effect on extracellular Aβ40 level/production ([2]; 18 h): no effects | effect on extracellular Aβ38 level ([3]; 18 h): no effects

CO[C@H]1C[C@@H]2CC[C@@H](C)[C@@](O)(O2)C(=O)C(=O)N2CCCC[C@H]2C(=O)O[C@H]([C@H](C)C[C@@H]2CC[C@@H](O)[C@H](OC)C2)CC(=O)[C@H](C)/C=C(\C)[C@@H](O)[C@@H](OC)C(=O)[C@H](C)C[C@H](C)/C=C/C=C/C=C/1C [rapamycin]
effect on Aftin-5 induced extracellular Aβ42 production [1]: did not prevent | autophagy, LC3 foci, compound alone [6]: accumulation of LC3 foci

Cn1cnc(N)c2ncnc1-2 [3-methyladenine]
effect on Aftin-5 induced extracellular Aβ42 production [1]: did not interfere

CN(Cc1ccccc1)c1nc(N)nc2[nH]cnc12 [compound (2)]
effect on extracellular Aβ42 level/production ([1]; 18 h): inactive | effect on rapamycin-induced autophagy [6]: Neither Aftin-5 nor its inactive analog compound (2) impaired rapamycin-induced autophagy

CN(C)c1ncnc2nc[nH]c12 [Aftin N6DA, N6-dimethylaminopurine]
effect on extracellular Aβ42 level/production ([1]; 18 h): inactive

CC(C)C[C@H](NP(=O)(O)O[C@@H]1O[C@@H](C)[C@H](O)[C@@H](O)[C@H]1O)C(=O)N[C@@H](Cc1c[nH]c2ccccc12)C(=O)O [phosphoramidon]
effect on extracellular Aβ42 level/production ([1]; 18 h): no effects | effect on extracellular Aβ40 level/production ([2]; 18 h): no effects | effect on extracellular Aβ38 level ([3]; 18 h): no effects

C[C@H](N[C@@H](CCc1ccccc1)C(=O)O)C(=O)N1Cc2ccccc2C[C@H]1C(=O)O [quinaprilat]
effect on extracellular Aβ42 level/production ([1]; 18 h): no effects | effect on extracellular Aβ40 level/production ([2]; 18 h): no effects | effect on extracellular Aβ38 level ([3]; 18 h): no effects

β-secretase inhibitor IV
effect on Aftin-5 induced extracellular Aβ42 production [1]: inhibited production | effect on extracellular Aβ40 in Aftin-5 treated cells [2]: inhibited production

CCC(CO)Nc1nc(N(C)Cc2ccccc2)c2ncn(C(C)C)c2n1 (centres unmarked) [Aftin-4, N^6-methyl-roscovitine]
IC50 [7]: 106 µM | IC50 [8]: 74 µM | IC50 [9]: 100 µM | IC50 [10]: 90 µM | effect on extracellular Aβ42 level/production ([1]; 18 h): bell-shaped | interaction with kinases (KinomeScan) [11]: no significant interaction

CC[C@H](CO)Nc1nc(N(C)c2ccccc2)c2ncn(C(C)C)c2n1 [Aftin-5]
IC50 [7]: 180 µM | IC50 [8]: 194 µM | IC50 [9]: 178 µM | IC50 [10]: 150 µM | cytotoxic effects on cells ([10]; up to 100 μM, or longest exposure 6 days, data not shown): did not show any cytotoxic effects; also recorded: little cell toxicity | time after addition at which Aβ42 production reached a plateau ([1]; N2a-AβPP695, 100 μM Aftin-5): about 12 h | effect on extracellular Aβ42 level/production ([1]; 18 h): linear up to the highest dose tested | increase of Aβ42 production (up to) [1, 16]: > 900% | maximum increase of Aβ40 level [2, 16]: 40% | decrease of Aβ38 level [3, 16]: > 70% | effect on levels of intracellular Aβ38, Aβ40, and Aβ42 ([5]; N2a-AβPP695, 100 μM Aftin-5, 18 h): did not modify | interaction with kinases (KinomeScan) [12]: no interaction with any of the kinases | effect on rapamycin-induced autophagy [6]: Neither Aftin-5 nor its inactive analog compound (2) impaired rapamycin-induced autophagy | mitochondrial parameters at the cellular level, control vs treated cells [13]: essentially undistinguishable | global respiration functions ([13]; 24 h): slight inhibition | ultrastructure of isolated mitochondria (swelling, cristae remodeling) [4]: did not induce any swelling or cristae remodeling | ultrastructure of mitochondria within cells, 6 h ([14]; 100 μM, 6 h): little detectable effects | ultrastructure of mitochondria within cells, 24 h ([14]; 100 μM, 24 h, reversible upon washing): partial mitochondrial swelling without disruption of cristae | animal toxicity [15]: little

C[C@H](c1ccc(F)cc1CCCC(=O)O)N(c1cc(F)ccc1F)S(=O)(=O)c1ccc(Cl)cc1 [BMS 299897]
IC50 [2]: 0.056 µM | IC50 [3]: 0.088 µM

COc1cccc2c1C(=O)c1c(O)c3c(c(O)c1C2=O)C[C@@](O)(C(=O)CO)C[C@@H]3O[C@H]1C[C@H](N)[C@H](O)[C@H](C)O1 [doxorubicin]
ultrastructure of mitochondria within cells, positive control ([14]; 5 μM doxorubicin): altered the structure of cristae and induced cell death

CC[C@H](CO)Nc1nc(NCc2ccccc2)c2ncn(C(C)C)c2n1 [roscovitine, (R)-Roscovitine]
effect on extracellular Aβ42 level/production ([1]; 18 h): little effect
